In ChEMBL document CHEMBL4665634, “Inhibiting Aβ toxicity in Alzheimer's disease by a pyridine amine derivative” (Eur J Med Chem, 2019) one finds Activity, fold change (FC) and inhibition data, which are given here for one molecule.

Calls of active or inactive are those of the source. No cut-off for these calls is given here.

In data set [1] the test system is Caenorhabditis elegans. The data set is described as follows: Inhibition of AChE in Caenorhabditis elegans CL4176 assessed as enzyme activity at 100 uM after 48 hrs by DTNB reagent based colorimetric analysis (reference value: 272.49 +/- 14.6 units/L). As to conditions: […]. In short, it runs like this: (§1)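 Transgenic CL4176 worms kept on NGM plates with compound (0, 25, 50, 100 µM) at 25 °C for 48 h. Lysates made by sonication in 0.1 M phosphate buffer pH 7.4 and centrifuged at 13000 rpm for 5 min. AChE activity in the supernatant was measured with a kit, read as absorbance at 412 nm, given in Units/L normalized to protein concentration, mean ± S.D.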

Data set [2] relates to Caenorhabditis elegans. In words: Upregulation of hsp-16.2 mRNA expression in Caenorhabditis elegans CL4176 at 50 uM by qRT-PCR analysis relative to control. In kind it is functional. In short, it runs like this: (§2)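 CL4176 worms treated with compound at 25 °C for 48 h (50, 100 µM for amy-1). RNA extracted with Trizol, cDNA made, EvaGreen qRT-PCR run for 40 cycles (95 °C 5 s, 60 °C 5 s). Normalized to ama-1 by the 2^−ΔΔCt method. Three independent preparations, samples in triplicate.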

In data set [3] the test system is Caenorhabditis elegans. In words: Antioxidant activity in Caenorhabditis elegans CL4176 assessed as effect on juglone-induced ROS level by measuring relative fluorescence intensity at 100 uM and 15 to 25 degreeC after 48 hrs by H2DCF-DA probe based fluorescence assay ( Rvb = 74.23 %). In kind it is functional.
In data set [4] the test system is Caenorhabditis elegans. In words: Effect on skn-1 mRNA expression in Caenorhabditis elegans CL4176 at 50 uM by qRT-PCR analysis. It counts as functional. In short, it runs like this:
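CL4176 qRT-PCR of skn-1 or sod-3. RNA extracted with Trizol, EvaGreen qRT-PCR run for 40 cycles (95 °C 5 s, 60 °C 5 s). Normalized to ama-1 by the 2^−ΔΔCt method. Three independent RNA/cDNA preparations, run in triplicate.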

The target of data set [5] is T1, Amyloid-beta precursor protein (Homo sapiens, UniProt P05067). In words: Inhibition of amyloid beta (1 to 42)-induced paralysis in transgenic Caenorhabditis elegans GMC101 L3 expressing human amyloid beta (1 to 42) assessed as reduction in fluorescence intensity at 50 uM incubated for 2 days by fluorescence based confocal microscopic analysis relative to control. Conditions: time 2.0 day. An outline of the steps: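 GMC101 L3 worms kept on compound plates (50, 100 µM) at 25 °C for 2 days, mounted on 2% agarose pads. GFP imaged by confocal microscopy at ex 488/em 500–530 nm and intensity quantified. Two experiments, 15 worms per group.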

Data set [6] concerns Caenorhabditis elegans. The data set is described as follows: Induction of HSP expression in Caenorhabditis elegans. In kind it is functional.
In data set [7] the target is T1, Amyloid-beta precursor protein. The data set is described as follows: Inhibition of amyloid beta (1 to 42)-induced paralysis in transgenic Caenorhabditis elegans GMC101 expressing human amyloid beta (1 to 42) assessed as paralyzed worms at 200 uM measured after 92 hrs by microscopic analysis relative to control. Details: scale not given: the % may be the effect or the level left.

Another data set relates to PC-12. In words: Cytotoxicity against rat PC-12 cells assessed as reduction in cell viability at 100 uM measured after 48 hrs by MTT assay relative to control. It counts as cell-based. As to conditions: pc-12, 48 h. In short, it runs like this:
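PC12 cells differentiated with NGF, then cultured overnight in RPMI-1640 with 10% FBS at 37 °C, 5% CO2. MTT assay with formazan absorbance at 570 nm. Viability = (OD test − blank)/(OD control − blank) × 100%, mean of three replicates.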
(Tetrazolium assays rely on reduction of a dye to a coloured formazan, in cell work by metabolically active cells.)

Data set [8] relates to Caenorhabditis elegans. The data set is described as follows: Upregulation of hsp-60 mRNA expression in Caenorhabditis elegans CL4176 at 50 uM by qRT-PCR analysis relative to control. In kind it is functional. An outline of the steps: as §2
A short description of data set [9]: Disaggregation of Zn2+ induced fibrils of amyloid beta (1 to 40) assessed as appearance of small soluble fragments at 0.1 to 100 uM incubated for 24 hrs uranyl acetate staining-based by TEM analysis. As to conditions: dose microM 0.1-100, time 24.0 hrs.
Data set [10] has as its target T1, Amyloid-beta precursor protein. In words: Inhibition of self-induced amyloid beta (1 to 42) (unknown origin) aggregation assessed as decrease in negative band ellipticity and shift around 230 nm resulting in inhibition of beta-sheets formation at 80 uM incubated for 24 hrs by circular dichroism spectroscopy. An outline of the steps:
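CD spectra taken on Aβ42 (40 µM). Metal ion (ZnCl2 or CuCl2, 40 µM) was preincubated 5 min at room temperature where present, then compound (80 µM) was added and incubated at 37 °C for 24 h. Spectra recorded 190–270 nm in a 1.0 cm quartz cell, bandwidth 0.1 nm, response time 10 s.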
(In general: Circular dichroism is widely used to follow secondary structure.)

For data set [11], the system named is Caenorhabditis elegans. In words: Reduction in 12 kDa amyloid beta species expression in Caenorhabditis elegans CL4176 at 50 uM after 48 hrs by Western blot analysis. In kind it is functional. In short, it runs like this:
(§3)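 CL4176 raised on plates with compound (50 µM) at 15 °C to L3, then kept at 25 °C for 2 days. Worms sonicated in 0.1 M phosphate buffer, 16 µg protein run on 12% SDS-PAGE and blotted to PVDF. Probed with 6E10 (1:1000) and HRP anti-mouse secondary, with β-actin as the loading control.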

Data set [12] in a line: Disaggregation of Cu2+ induced fibrils of amyloid beta (1 to 40) assessed as appearance of small soluble fragments at 0.1 to 100 uM incubated for 24 hrs uranyl acetate staining-based by TEM analysis. As to conditions: dose microM 0.1-100, time 24.0 hrs.
Data set [13] concerns Caenorhabditis elegans. The data set is described as follows: Reduction in amy-1 mRNA expression in Caenorhabditis elegans CL4176 at 50 to 100 uM after 48 hrs by qRT-PCR analysis. In kind it is functional. Conditions: dose microM 50-100, time 48.0 hrs. An outline of the steps: as §2
A general note: Quantitative PCR measures a nucleic acid by following its amplification.

Data set [14] relates to Caenorhabditis elegans. In words: Effect on ace-1 mRNA expression in Caenorhabditis elegans CL4176. It counts as functional.
Data set [15] deals with Caenorhabditis elegans. In words: Reduction in 16 kDa amyloid beta species expression in Caenorhabditis elegans CL4176 at 50 uM after 48 hrs by Western blot analysis. It counts as functional. In short, it runs like this: as §3
Data set [16] deals with Caenorhabditis elegans. In words: Upregulation of hsf-1 mRNA expression in Caenorhabditis elegans CL4176 at 50 uM by qRT-PCR analysis relative to control. In kind it is functional. In short, it runs like this:
as §2

Data set [17] has as its system Caenorhabditis elegans. In words: Inhibition of AChE in Caenorhabditis elegans CL4176 assessed as enzyme activity at 50 uM after 48 hrs by DTNB reagent based colorimetric analysis (reference value: 272.49 +/- 14.6 units/L). Conditions: […]. An outline of the steps:
as §1

For data set [18], the target named is T1, Amyloid-beta precursor protein. The data set is described as follows: Inhibition of amyloid beta (1 to 42)-induced paralysis in transgenic Caenorhabditis elegans CL4176 expressing human amyloid beta (1 to 42) assessed as paralyzed worms at 50 uM treated for 49 hrs at 25 degreeC by microscopic analysis (reference value: 87 %). Details: scale not given: the % may be the effect or the level left.

The target is the same in data set [19]. The data set is described as follows: Inhibition of amyloid beta (1 to 42)-induced paralysis in transgenic Caenorhabditis elegans CL4176 expressing human amyloid beta (1 to 42) assessed as paralyzed worms at 100 uM treated for 49 hrs at 25 degreeC by microscopic analysis (reference value: 87 %). On the set-up: scale not given: the % may be the effect or the level left.

Data set [20] is described as follows: Inhibition of Zn2+ induced amyloid beta (1 to 40) aggregation assessed as reduction in fluorescence intensity at 20 uM preincubated for 5 mins in presence of ZnCl2 followed by compound addition addition and incubated for 24 hrs by Thioflavin T based fluorometric assay. In short, it runs like this:
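Aβ40 (20 µM) preincubated with CuCl2 or ZnCl2 (20 µM) for 5 min at room temperature. Compound (20 µM) added, incubated 37 °C for 24 h. ThT (5 µM) added, fluorescence read at ex 450/em 485 nm. Mean ± S.D. of at least three independent experiments.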

T1 sequence (P05067 whole entry): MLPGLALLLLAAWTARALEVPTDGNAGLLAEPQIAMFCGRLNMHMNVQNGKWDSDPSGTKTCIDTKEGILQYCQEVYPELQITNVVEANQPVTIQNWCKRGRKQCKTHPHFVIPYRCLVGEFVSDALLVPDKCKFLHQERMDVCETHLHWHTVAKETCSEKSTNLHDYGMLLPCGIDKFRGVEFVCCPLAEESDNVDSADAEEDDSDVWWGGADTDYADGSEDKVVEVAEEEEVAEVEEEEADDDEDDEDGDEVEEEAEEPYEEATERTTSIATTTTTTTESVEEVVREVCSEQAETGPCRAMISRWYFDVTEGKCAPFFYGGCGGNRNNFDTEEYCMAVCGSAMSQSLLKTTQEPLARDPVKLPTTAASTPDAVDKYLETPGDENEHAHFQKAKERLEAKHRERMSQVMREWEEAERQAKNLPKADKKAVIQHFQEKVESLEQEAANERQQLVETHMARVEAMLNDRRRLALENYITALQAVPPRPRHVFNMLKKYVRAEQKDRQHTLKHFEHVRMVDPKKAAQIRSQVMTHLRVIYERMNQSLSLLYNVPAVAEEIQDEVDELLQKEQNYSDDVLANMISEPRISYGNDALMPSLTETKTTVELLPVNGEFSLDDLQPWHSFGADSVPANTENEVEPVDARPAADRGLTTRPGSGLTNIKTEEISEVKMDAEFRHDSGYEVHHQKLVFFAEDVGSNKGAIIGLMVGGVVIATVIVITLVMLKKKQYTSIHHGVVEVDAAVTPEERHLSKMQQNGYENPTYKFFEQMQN

Regarding `Oc1cc(CN(Cc2ccccn2)Cc2ccccn2)cc(C[P+](c2ccccc2)(c2ccccc2)c2ccccc2)c1.[Br-]`, the Activity in the data set on Caenorhabditis elegans [1] was determined as 135 U/L; in the data set on Caenorhabditis elegans [3], 28.14%; in data set [7] it was 35%; in the data set with PC-12, 80.5%; with Caenorhabditis elegans [17], 166 U/L; in data set [18] it was 74%. Further, the Activity in [19] is 66%. For the same molecule, the fold change (FC) in the data set on Caenorhabditis elegans [2] stood at 2.15; in the data set with Caenorhabditis elegans [8] it was 1.59; in the data set with Caenorhabditis elegans [16], 1.55. Also, the outcome with Caenorhabditis elegans [4] and with Caenorhabditis elegans [14] was inactive. Also, in data set [5], the inhibition (as a rule, the share of the control response that was lost under treatment) came to 43%. Besides, the result (with Caenorhabditis elegans [6]; in [9]; in the data set on Caenorhabditis elegans [11]; in data set [12]; with Caenorhabditis elegans [13]; in the data set on Caenorhabditis elegans [15]) was Active. The inhibition entry in data set [10] and in data set [20] was “Active” in each case.
